Source: paper PMC4772774 (Journal of medicinal chemistry, 2015)
Read-outs that look alike come from different tables or passages of the source.

Assays:
µ-opioid receptor (MOR) [1] = molecular target: T1, µ-opioid receptor (MOR) (Rattus norvegicus, UniProt P33535); settings: relative to DAMGO at 10 µM; previously published, ref [1]; cited from earlier work
δ-opioid receptor (DOR) [2] = molecular target: T2, δ-opioid receptor (DOR) (Rattus norvegicus, UniProt P33533); assay: Agonist stimulation of [35S]GTPγS binding, C6-DOR membranes; format: biochemical; settings: dns: does not stimulate; for EC50 DOR: [35S]GTPγS binding, mean (S.E.M.), n=3; for % stimulation DOR: percent maximal stimulation relative to DPDPE at 10 µM
Method in brief: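 C6 rat glioma cells stably expressing rat DOR; membranes (10–20 µg protein) incubated 1 h at 25°C in 50 mM Tris-HCl, 100 mM NaCl, 5 mM MgCl2, pH 7.4, with 0.1 nM [35S]GTPγS, 30 µM GDP and varying test compound.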

κ-opioid receptor (KOR) [3] = molecular target: T3, κ-opioid receptor (KOR) (Homo sapiens, UniProt P41145); assay: Agonist stimulation of [35S]GTPγS binding, CHO-KOR membranes; format: biochemical; settings: for EC50 KOR: [35S]GTPγS binding, mean (S.E.M.), n=3 (footnote d: n=2), dns: does not stimulate
δ-opioid receptor (DOR) [4] = molecular target: T2, δ-opioid receptor (DOR); settings: [35S]GTPγS binding; dns: does not stimulate; previously published, ref [1]; cited from earlier work
κ-opioid receptor (KOR) [5] = molecular target: T3, κ-opioid receptor (KOR); settings: [35S]GTPγS binding; dns: does not stimulate; previously published, ref [1]; cited from earlier work
DOR = DOR (Rattus norvegicus, UniProt P33533); assay: Antagonism of the DOR agonist DPDPE; format: biochemical
Plasma stability testing = format: in vitro ADME; settings: in plasma after 30 min
µ-opioid receptor (MOR) [6] = molecular target: T1, µ-opioid receptor (MOR); assay: [3H]diprenorphine competitive displacement binding, C6-MOR membranes
µ-opioid receptor (MOR) [7] = molecular target: T1, µ-opioid receptor (MOR); assay: Agonist stimulation of [35S]GTPγS binding, C6-MOR membranes; format: biochemical; settings: dns: does not stimulate
Method in brief: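 C6 rat glioma cells stably expressing rat MOR were grown in DMEM/10% FBS. Membranes (10–20 µg protein) were incubated 1 h at 25 °C in 50 mM Tris-HCl, 100 mM NaCl, 5 mM MgCl2, pH 7.4, with 0.1 nM [35S]GTPγS, 30 µM GDP and varying compound concentrations. Samples were GF/C-filtered and scintillation-counted. Stimulation was expressed relative to 10 µM DAMGO.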

C57BL/6 mice = assay: Mouse warm water tail withdrawal; format: in vivo; settings: 10 mg/kg ip

T2 sequence (P33533 whole entry): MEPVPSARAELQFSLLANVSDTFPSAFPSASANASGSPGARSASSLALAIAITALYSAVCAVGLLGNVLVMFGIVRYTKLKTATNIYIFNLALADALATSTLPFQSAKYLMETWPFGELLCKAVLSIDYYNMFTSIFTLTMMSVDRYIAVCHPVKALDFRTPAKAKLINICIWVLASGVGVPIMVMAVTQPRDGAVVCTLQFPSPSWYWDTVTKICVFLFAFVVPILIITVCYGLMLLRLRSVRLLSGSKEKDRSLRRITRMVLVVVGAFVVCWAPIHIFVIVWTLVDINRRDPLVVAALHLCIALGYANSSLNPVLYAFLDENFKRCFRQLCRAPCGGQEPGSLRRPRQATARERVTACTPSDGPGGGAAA
T1 sequence (P33535 whole entry): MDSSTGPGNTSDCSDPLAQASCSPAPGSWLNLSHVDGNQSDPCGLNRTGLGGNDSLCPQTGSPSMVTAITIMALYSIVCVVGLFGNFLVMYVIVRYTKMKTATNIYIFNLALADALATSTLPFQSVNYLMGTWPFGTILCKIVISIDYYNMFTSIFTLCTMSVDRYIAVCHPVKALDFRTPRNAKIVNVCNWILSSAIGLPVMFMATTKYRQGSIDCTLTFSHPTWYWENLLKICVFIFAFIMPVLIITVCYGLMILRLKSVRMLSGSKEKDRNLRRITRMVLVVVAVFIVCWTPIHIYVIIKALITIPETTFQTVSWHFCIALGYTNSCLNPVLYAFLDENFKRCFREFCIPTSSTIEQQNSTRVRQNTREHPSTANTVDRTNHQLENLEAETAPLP
T3 sequence (P41145 whole entry): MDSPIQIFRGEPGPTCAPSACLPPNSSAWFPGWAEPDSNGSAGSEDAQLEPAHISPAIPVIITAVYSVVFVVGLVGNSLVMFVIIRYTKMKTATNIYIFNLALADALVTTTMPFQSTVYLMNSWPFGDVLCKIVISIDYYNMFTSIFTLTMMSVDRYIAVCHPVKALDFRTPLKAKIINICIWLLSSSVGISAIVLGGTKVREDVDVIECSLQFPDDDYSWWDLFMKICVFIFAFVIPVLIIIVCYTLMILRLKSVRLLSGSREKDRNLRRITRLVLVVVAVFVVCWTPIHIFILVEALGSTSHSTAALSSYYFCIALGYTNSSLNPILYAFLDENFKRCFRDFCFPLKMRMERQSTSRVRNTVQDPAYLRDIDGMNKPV
Chain of DOR (P33533 whole entry): as the sequence (P33533 whole entry) above

Compound | EC50 DOR (δ-opioid receptor (DOR) [2]) | % stimulation DOR (δ-opioid receptor (DOR) [2]) | EC50 KOR (κ-opioid receptor (KOR) [3]) | further results
Cc1cc(O)cc(C)c1C[C@H](N)C(=O)N[C@@H]1CCNc2ccc(CC3Cc4ccccc4C3)cc21 [14l, (S)-2-Amino-N-((R)-6-((2,3-dihydro-1H–inden-2-yl)methyl)-1,2,3,4-tetrahydroquinolin-4-yl)-3-(4-hydroxy-2,6-dimethylphenyl)propanamide] |  |  |  | % stimulation MOR (µ-opioid receptor (MOR) [1]): 86 (1) %
Cc1cc(O)cc(C)c1C[C@H](N)C(=O)N[C@@H]1CCCc2ccc(Cc3ccccc3)cc21 [14m, (S)-2-Amino-N-((R)-7-benzyl-1,2,3,4-tetrahydronaphthalen-1-yl)-3-(4-hydroxy-2,6-dimethylphenyl) propanamide] | dns | dns | dns | 
Cc1cc(O)cc(C)c1C[C@H](N)C(=O)N[C@@H]1CCNc2ccc(Cc3ccc4ccccc4c3)cc21 [14j, (S)-2-Amino-3-(4-hydroxy-2,6-dimethylphenyl)-N-((R)-6-(naphthalen-2-ylmethyl)-1,2,3,4-tetrahydroquinolin-4-yl)propanamide] |  |  |  | % stimulation MOR (µ-opioid receptor (MOR) [1]): 96 (3) %; EC50 DOR (δ-opioid receptor (DOR) [4]): dns; EC50 KOR (κ-opioid receptor (KOR) [5]): dns
Cc1cc(O)cc(C)c1C[C@H](N)C(=O)N[C@@H]1CCNc2ccc(CC3CCCCC3)cc21 [14b, (S)-2-Amino-N-((R)-6-(cyclohexylmethyl)-1,2,3,4-tetrahydroquinolin-4-yl)-3-(4-hydroxy-2,6-dimethylphenyl)propanamide] | dns | dns |  | 
Cc1cc(O)cc(C)c1C[C@H](N)C(=O)N[C@@H]1CCCc2ccc(Cc3cccc4ccccc34)cc21 [14p, (S)-2-Amino-3-(4-hydroxy-2,6-dimethylphenyl)-N-((R)-7-(naphthalen-1-ylmethyl)-1,2,3,4-tetrahydronaphthalen-1-yl)propanamide] | dns | dns | dns ^d | 
Cc1cc(O)cc(C)c1C[C@H](N)C(=O)N[C@@H]1CCNc2ccc(CC3CCc4ccccc43)cc21 (mixture of isomers) [14h, (S)-2-Amino-N-((R)-6-(((R/S)-2,3-dihydro-1H–inden-1-yl)methyl)-1,2,3,4-tetrahydroquinolin-4-yl)-3-(4-hydroxy-2,6-dimethylphenyl)propanamide] | dns | dns |  | 
CC(=O)N1CC[C@@H](NC(=O)[C@@H](N)Cc2c(C)cc(O)cc2C)c2cc(Cc3cccc4ccccc34)ccc21 [14d, (S)-N-((R)-1-Acetyl-6-(naphthalen-1-ylmethyl)-1,2,3,4-tetrahydroquinolin-4-yl)-2-amino-3-(4-hydroxy-2,6-dimethylphenyl)propanamide] | dns | dns | dns ^d | Kb (DOR): 27.5 nM; plasma stability (Plasma stability testing): fully stable
Cc1cc(O)cc(C)c1C[C@H](N)C(=O)N[C@@H]1CCCc2ccc(CC3CCCCC3)cc21 [14n, (S)-2-Amino-N-((R)-7-(cyclohexylmethyl)-1,2,3,4-tetrahydronaphthalen-1-yl)-3-(4-hydroxy-2,6-dimethylphenyl)propanamide] | dns | dns |  | Ki (µ-opioid receptor (MOR) [6]): 0.12 nM; EC50 MOR (µ-opioid receptor (MOR) [7]; [35S]GTPγS binding, mean (S.E.M.), n=3): dns; % stimulation MOR (µ-opioid receptor (MOR) [7]; percent maximal stimulation relative to DAMGO at 10 µM): dns
CC(=O)N1CC[C@@H](NC(=O)[C@@H](N)Cc2c(C)cc(O)cc2C)c2cc(Cc3ccc4ccccc4c3)ccc21 [14a, (S)-N-((R)-1-Acetyl-6-(naphthalen-2-ylmethyl)-1,2,3,4-tetrahydroquinolin-4-yl)-2-amino-3-(4-hydroxy-2,6-dimethylphenyl)propanamide] | dns | dns | dns ^d | Kb (DOR): 1.98 nM; plasma stability (Plasma stability testing): fully stable; duration of maximal antinociception (C57BL/6 mice; mouse WWTW time course): approximately 200 min; duration of action compared to 14i (C57BL/6 mice; mouse WWTW, relative to original lead 14i): greater than 3 times
CC(=O)N1CC[C@@H](NC(=O)[C@@H](N)Cc2c(C)cc(O)cc2C)c2cc(CC3Cc4ccccc4C3)ccc21 [14f, (S)-N-((R)-1-Acetyl-6-((2,3-dihydro-1H–inden-2-yl)methyl)-1,2,3,4-tetrahydroquinolin-4-yl)-2-amino-3-(4-hydroxy-2,6-dimethylphenyl)propanamide] | dns | dns |  | 
Cc1cc(O)cc(C)c1C[C@H](N)C(=O)N[C@@H]1CCNc2ccc(Cc3cccc4ccccc34)cc21 [14k, (S)-2-Amino-3-(4-hydroxy-2,6-dimethylphenyl)-N-((R)-6-(naphthalen-1-ylmethyl)-1,2,3,4-tetrahydroquinolin-4-yl)propanamide] |  |  |  | % stimulation MOR (µ-opioid receptor (MOR) [1]): 93 (5) %; EC50 KOR (κ-opioid receptor (KOR) [5]): dns
CC(=O)N1CC[C@@H](NC(=O)[C@@H](N)Cc2c(C)cc(O)cc2C)c2cc(CC3CCc4ccccc43)ccc21 (mixture of isomers) [14g, (S)-N-((R)-1-Acetyl-6-(((R/S)-2,3-dihydro-1H–inden-1-yl)methyl)-1,2,3,4-tetrahydroquinolin-4-yl)-2-amino-3-(4-hydroxy-2,6-dimethylphenyl)propanamide] | dns | dns |  | EC50 (κ-opioid receptor (KOR) [3]): > 1000 nM
Cc1cc(O)cc(C)c1C[C@H](N)C(=O)N[C@@H]1CCCc2ccc(Cc3ccc4ccccc4c3)cc21 [14o, (S)-2-Amino-3-(4-hydroxy-2,6-dimethylphenyl)-N-((R)-7-(naphthalen-2-ylmethyl)-1,2,3,4-tetrahydronaphthalen-1-yl)propanamide] | dns | dns | dns | 
CC(=O)N1CC[C@@H](NC(=O)[C@@H](N)Cc2c(C)cc(O)cc2C)c2cc(Cc3ccccc3)ccc21 [14e, (S)-N-((R)-1-Acetyl-6-benzyl-1,2,3,4-tetrahydroquinolin-4-yl)-2-amino-3-(4-hydroxy-2,6-dimethylphenyl)propanamide] |  | 26 (3) % |  | 
CC(=O)N1CC[C@@H](NC(=O)[C@@H](N)Cc2c(C)cc(O)cc2C)c2cc(CC3CCCCC3)ccc21 [14c, (S)-N-((R)-1-Acetyl-6-(cyclohexylmethyl)-1,2,3,4-tetrahydroquinolin-4-yl)-2-amino-3-(4-hydroxy-2,6-dimethylphenyl)propanamide] |  | 26 (5) % |  | 
